MEKK3 PB1 HTS – modulators (inhibitors or enhancers) of MEK5 binding to human MEKK3 PB1 domain; Q99759; bead-based flow cytometry, Alexa488-MEK5 binding to MEKK3; actives lie on both sides; 0 = blocked by unlabeled MEK5, 100 = vehicle; binding response (% of control), % at 10 µM; 290,000 compounds, 1.4% hits;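 active = binding response more than 3 SD above or below the average of its plate-row segment, actives on both sides; inconclusive = wells at one plate position flagged as instrument error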;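 note: Alexa488 bead fluorescence after subtracting the streptavidin-only scavenger bead signal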
MEKK2mut PB1 HTS – signal of MEK5 binding to mutant human MEKK2 PB1 domain; percent response, % at 10 µM; AID 1530; bead flow cytometry, Alexa488-MEK5 binding to MEKK2 mutant; 290,000 compounds, 0.35% hits; in the data active = percent response above about 24%, passing the limit was not always enough
UBC13 polyUb – blocks human UBC13 polyubiquitin chain formation; P61088; TR-FRET; inhibition, % at 20 µM; 330,000 compounds, 0.47% hits; AID 485273; in the data active = inhibition above about 45%, passing the limit was not always enough; inconclusive = no clear call, values can overlap the other calls
Apaf-1 inh – human Apaf-1 inhibition; reconstituted apoptosome caspase-3 activity, DEVD-Rh110 fluorescence; inhibition, % at 20 µM; 330,000 compounds, 0.71% hits; active = inhibition of at least 40% at 20 µM;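 note: plate controls were DMSO wells for no effect and DEVD-CHO caspase inhibitor wells for full effect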
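Assay system – apoptosome proteins · Medium – Hepes buffer, pH 7.5 · Also added – cytochrome c with DEVD-Rh110 · Timing – 30 min compound preincubation, 50 min activation, room temperature · Detection – Rh110 fluorescence, excitation 480 nm, emission 540 nm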
MEKK2wt PB1 HTS – raises or lowers MEK5 binding to wildtype human MEKK2 PB1 domain; Q9Y2U5; bead flow cytometry, Alexa488-MEK5 binding to MEKK2 WT; actives lie on both sides; binding response (% of control), % at 10 µM; 290,000 compounds, 1.1% hits; AID 1531; in the data active = binding response below about 67% or above about 130%; inconclusive = no clear call, values can overlap the other calls; inactive = in between
PREPL inhibitor – human PREPL enzyme inhibition; Q4J6C6; recombinant PREPL, fluorescence polarization activity-based probe; inhibition, % at 5.96 µM; 320,000 compounds, 0.68% hits; AID 2751; in the data active = inhibition above about 43%;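 note: 0% = enzyme with DMSO and 100% = wells lacking enzyme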
Target sequence (Q4J6C6 whole entry, looked up): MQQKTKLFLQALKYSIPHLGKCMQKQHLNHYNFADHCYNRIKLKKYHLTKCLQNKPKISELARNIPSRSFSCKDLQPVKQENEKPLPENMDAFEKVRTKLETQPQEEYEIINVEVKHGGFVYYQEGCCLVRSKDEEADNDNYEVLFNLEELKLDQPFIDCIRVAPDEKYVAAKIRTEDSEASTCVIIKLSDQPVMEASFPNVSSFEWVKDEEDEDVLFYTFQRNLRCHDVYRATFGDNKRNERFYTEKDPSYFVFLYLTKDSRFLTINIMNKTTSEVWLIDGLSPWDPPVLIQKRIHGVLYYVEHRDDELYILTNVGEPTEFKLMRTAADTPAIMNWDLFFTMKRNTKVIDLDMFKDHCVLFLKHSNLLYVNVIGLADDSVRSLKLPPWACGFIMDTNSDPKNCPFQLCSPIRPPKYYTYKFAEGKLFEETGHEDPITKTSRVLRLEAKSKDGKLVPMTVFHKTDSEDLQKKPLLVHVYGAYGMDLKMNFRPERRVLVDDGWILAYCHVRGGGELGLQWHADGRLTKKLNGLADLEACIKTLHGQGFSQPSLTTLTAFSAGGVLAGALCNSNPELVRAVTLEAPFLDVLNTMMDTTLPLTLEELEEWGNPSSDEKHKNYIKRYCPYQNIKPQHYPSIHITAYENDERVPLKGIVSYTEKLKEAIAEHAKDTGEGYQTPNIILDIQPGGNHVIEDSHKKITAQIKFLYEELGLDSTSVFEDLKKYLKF
Casp3 counter – caspase-3 inhibition (UBC13 counter-screen) | shares compounds with UBC13 polyUb | AID 488856 | Recombinant caspase-3, Caspase-Glo 3/7 luminescence, 60 min | inhibition, % at 20 µM | 1,400 compounds, 4% hits;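 active = mean inhibition across replicates above about 26%, limit read from the data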;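 note: plate controls were DMSO with caspase-3 for no effect and DMSO wells lacking enzyme for full effect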
UBC13 conf – human UBC13 polyubiquitin inhibition, confirmed; shares compounds with UBC13 polyUb; UBC13 polyubiquitination, TR-FRET, biochemical; inhibition, % at 10 µM; 1,400 compounds, 68% hits; AID 488859; in the data active = inhibition above about 45%; inconclusive = no clear call, values can overlap the other calls
Starred values were filed as active, the others as inactive; ? = inconclusive; . = no result given. A selection: hits, their analogues and other compounds. The true share with any hit is near 3.1%.

SMILES	MEKK3 PB1 HTS	MEKK2mut PB1 HTS	UBC13 polyUb	Apaf-1 inh	MEKK2wt PB1 HTS	PREPL inhibitor	Casp3 counter	UBC13 conf
CC(=O)n1cc([C@H]2C=C(C(=O)Nc3ccccc3)O[C@@H](OCc3ccc(CO)cc3)C2)c2ccccc21	99	0	64*	24	99	5	7	58*
Nc1nonc1-n1nnc(C(=O)N/N=C/c2ccoc2)c1CSc1ccc(Cl)cc1	93	-14	-1	0	92	10	.	.
Cc1ccc(NC(=O)C[n+]2ccn(C3=C([O-])c4ccccc4C3=O)c2)cc1	97	-7	74*	3	90	35	4	65*
O=C(OCc1cccc([N+](=O)[O-])c1)c1cccnc1Cl	102	-2	50*	1	104	8	31*	67*
COC(=O)C(Cc1ccc(O)cc1)NC(=O)CCOc1ccc(OC)cc1 (centres undefined)	106	4	-1	-12	105	3	.	.
COc1cccc(N2C(=O)Nc3ccc(Br)cc3C2(O)C(=O)NCCN(C)C)c1 (centres undefined)	101	8	-1	4	104	12	.	.
Cc1ccc(C(C(=O)NC(C)(C)C)N(Cc2ccccc2)C(=O)c2snc(C(N)=O)c2N)o1 (centres undefined)	84	-4	71*	1	85	-8	5	66*
CN(Cc1ccccc1)C(=O)COC(=O)c1cc(-c2ccc(Cl)s2)nc2ccccc12	95	-6	51*	14	79	-20	-2	?
C#CCOCCOCCOCCNc1nc(N2CCN(C(=O)CCCCCCCCCCNC(=O)Cn3cc(CCCCCN)nn3)CC2)nc(N2CCN(C(=O)CCCCCCCCCCNC(=O)[C@@H](CCSC)n3cc(CCO)nn3)CC2)n1	.	.	119*	72*	.	41	-2	125*
CCOC(=O)c1c(N)sc2c1CCC(C)C2 (centres undefined)	103	4	-18	12	103	18	.	.
Cc1cc(Nc2ccc(Cl)cc2)nc(NCc2ccccc2)n1	110	12	72*	36	159*	2	2	84*
CC[C@]12c3[nH]c4ccc(Cl)cc4c3CCN1C(=O)[C@@H](CC(=O)NCCCn1ccnc1)C[C@@H]2C(=O)N1CCN(C(=O)C2CC2)CC1	.	.	.	14	.	.	.	.
COc1cc(C#Cc2c(-c3cncn3C)n(C)c3ccc(-c4ccc(OC)c(OC)c4)cc23)cc(OC)c1	.	.	20	23	.	35	.	.
Cc1sc2ncnc(N)c2c1C	68	-18	61*	-16	75	-18	-7	49*
Cc1ccc([N+](=O)[O-])cc1N=C1C(=O)Nc2ccccc21	100	1	-8	5	105	6	.	.
CCOC(=O)C1CCN(C(=O)Nc2ccc3c(c2)nc(C)n3C)CC1	103	6	-4	-4	103	10	.	.
COc1ccc(C)cc1NC(=O)c1ccccc1N(C)S(=O)(=O)c1ccccc1	99	2	-3	6	102	0	.	.
CC(C)N1CCc2c(sc(NC(=O)c3cc(-c4cccs4)nc4ccccc34)c2C(N)=O)C1	108	13	54*	61*	121	6	-4	49*
COC(=O)c1c(N)n(CCCN2CCOCC2)c2nc3ccccc3nc12	110	2	-2	-72	99	9	.	.
CC(=O)OCCN(C)c1cc(SC(C)C)c2nonc2c1[N+](=O)[O-]	98	-3	-26	1	95	5	.	.
CC(=O)NC(c1cccs1)c1cc([N+](=O)[O-])c2cccnc2c1O (centres undefined)	101	12	.	.	111	25	.	.
CCCCCCCNC(=O)C1(CC2CC(c3cccc(Br)c3)=NO2)CCN(C(=O)CCCCCBr)CC1 (centres undefined)	.	.	45*	25	.	2	-1	13
CC(C)=CCc1c(O)cc(O)c2c(=O)c(O[C@@H]3O[C@@H](C)[C@H](O)[C@@H](O)[C@H]3O)c(-c3ccc(O)cc3)oc12	107	1	86*	10	104	15	-4	78*
Cc1nn2c(nc(N3CCOCC3)c3ccccc32)c1C=C(C#N)C#N	103	-1	47*	5	99	0	-4	46*
CC1=NN(c2ccccc2)C(=O)/C1=C/N(C)C	91	-16	1	-14	93	9	.	.
SMILES	MEKK3 PB1 HTS	MEKK2mut PB1 HTS	UBC13 polyUb	Apaf-1 inh	MEKK2wt PB1 HTS	PREPL inhibitor	Casp3 counter	UBC13 conf
COc1ccc(C(=O)Nn2c(C)nc3ccccc3c2=O)cc1	104	10	82*	0	103	3	-8	84*
CN(C)CCNC=C(C(=O)Nc1ccc(Cl)cc1Cl)C(=O)Nc1ccc(Cl)cc1Cl	97	9	56*	9	125	8	-2	80*
CCc1ccc(N(C(=O)c2snc(C(N)=O)c2N)C(C(=O)NCC2CCCO2)c2ccco2)cc1 (centres undefined)	99	-4	61*	17	97	-5	1	59*
CN(C)CCCn1c(=O)n(CCc2ccccc2)c(=O)c2c3c(sc21)CCCCC3	103	1	39	22	130	21	.	.
Nc1nonc1-n1nnc(C(=O)N/N=C/c2ccccc2Br)c1CN1CCCC1	102	0	63*	5	100	14	-4	2
COc1ccc(C(=O)NC(=S)NNC(=O)c2ccc(NC(C)=O)cc2)cc1Br	97	-7	71*	6	96	-7	1	104*
CCOc1ccc(N(C(=O)c2snc(C(N)=O)c2N)C(CC)C(=O)NC2CCCC2)cc1 (centres undefined)	102	-3	78*	20	99	-1	3	82*
Cc1c(NC(=O)CCCN2C(=O)c3cccc4cccc(c34)C2=O)c(=O)n(-c2ccccc2)n1C	106	5	81*	2	106	11	3	94*
O=C(NCc1ccccn1)C(=O)NCC1OCCN1S(=O)(=O)c1ccc(Cl)cc1 (centres undefined)	103	8	7	-5	108	3	.	.
O=C(Nc1ccccn1)c1cc(-c2ccc(Cl)s2)nc2ccccc12	.	.	47*	13	.	5	1	?
CCOC(=O)c1cc(C)n(-c2c(C)n(C)n(-c3ccccc3)c2=O)c1C	103	11	-4	-1	105	4	.	.
CCCOc1ccc(C(=O)Nn2c(C)nc3ccccc3c2=O)cc1	102	1	96*	-9	105	5	-2	108*
O=C(O)c1cc2ccccc2c(N=Nc2cccnc2)c1O	101	1	-216	1	100	10	.	.
O=C(CCNC(=O)Cn1ccc2ccccc2c1=O)NCCN1CCN(c2ccccc2F)CC1	95	2	91*	2	100	8	2	101*
COCC(C)N1CCC(Oc2ccc(C(=O)N3CCCC3)cc2)CC1 (centres undefined)	103	5	0	4	105	-6	.	.
C/C(=N\NC(=O)CO/N=C(\C)c1cccs1)c1ccc(N)cc1	94	8	-9	-11	100	12	.	.
